Measured values published in ChEMBL document CHEMBL1141264, “Cucurbitane-type triterpenoids from the fruits of Momordica charantia and their cancer chemopreventive effects” (J Nat Prod, 2007).

Legend:
[1] = test system: Raji; assay: Inhibition of TPA-induced Epstein-Barr virus early antigen in Raji cells at 1000 mol ratio/TPA relative to control; values are per cent of control; conditions: human gammaherpesvirus 4
[2] = species on record: Mus musculus; assay: Inhibition of DMBA-induced carcinogenesis in mouse assessed as number of papillomas per mouse after 20 weeks; type: functional
Method in brief: (§1)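 Mouse skin two-stage model, DMBA initiation and TPA promotion. Promotion with TPA 1.7 nmol; treated groups received 85 nmol test compound with each TPA application. Read-outs were % of mice bearing papillomas and mean papillomas per mouse, scored at 10 and 20 weeks. Papilloma numbers compared by Student's t-test.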

[3] = test system: Mus musculus; assay: Inhibition of peroxynitrite-induced carcinogenesis in po dosed mouse skin assessed as incidence of papilloma bearing mouse after 20 weeks; type: functional; design: scale not given: the % may be the effect or the level left
Method in brief: (§2)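 Mouse back shaved and initiated topically with peroxynitrite (PN) 390 nmol in 1 mM NaOH (0.1 mL). Test compound given orally at 0.0025% in drinking water from 1 week before to 1 week after initiation. From 1 week after initiation, TPA (1 μg, 1.7 nmol) in acetone applied twice weekly. 15 mice per group. Papilloma incidence and papillomas per mouse recorded weekly for 20 weeks; papillomas counted once about 1 mm × 1 mm. Student's t-test used.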

[4] = test system: Raji; assay: Inhibition of TPA-induced Epstein-Barr virus early antigen in Raji cells at 500 mol ratio/TPA relative to control; values are per cent of control; conditions: human gammaherpesvirus 4
[5] = test system: Raji; assay: Inhibition of TPA-induced Epstein-Barr virus early antigen in Raji cells at 10 mol ratio/TPA relative to control; values are per cent of control; conditions: human gammaherpesvirus 4
[6] = Cytotoxicity against human Raji cells assessed as cell viability at 1000 mol ratio/TPA relative to control; type: cell-based; conditions: read-out: Activity
Method in brief: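 Raji cells stimulated with TPA at 32 pmol (20 ng), taken as 100% positive control. Test compound added at mol ratio to TPA of 1000, 500, 100 or 10 (1000:1 = 32 nmol). EBV-EA induction expressed as % of positive control; Raji cell viability recorded as % at the 1000 ratio. IC50 as mol ratio to TPA inhibiting 50% of control.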

[7] = test system: Mus musculus; assay: Inhibition of peroxynitrite-induced carcinogenesis in po dosed mouse skin assessed as reduction in papilloma bearing animals after 20 weeks; type: functional
Method in brief: as §2

[8] = species on record: Mus musculus; assay: Inhibition of DMBA-induced carcinogenesis in mouse assessed as number of papillomas per mouse after 10 weeks; type: functional
Method in brief: as §1

[9] = species on record: Mus musculus; assay: Inhibition of DMBA-induced carcinogenesis in mouse assessed as reduction in papilloma bearing mouse after 10 weeks; type: functional; design: scale not given: the % may be the effect or the level left
Method in brief: as §1

[10] = species on record: Mus musculus; assay: Inhibition of DMBA-induced carcinogenesis in mouse assessed as reduction in papilloma bearing mouse after 20 weeks; type: functional; design: scale not given: the % may be the effect or the level left
Method in brief: as §1

[11] = test system: Raji; assay: Inhibition of TPA-induced Epstein-Barr virus early antigen in Raji cells at 100 mol ratio/TPA relative to control; values are per cent of control; conditions: human gammaherpesvirus 4
[12] = Scavenging activity against NO generation in NOR1-induced cell culture; type: functional
Method in brief: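 Cultured-cell screen for scavenging of NO released by the NO donor NOR 1. Activity expressed as inhibitory ratio (IR) against NOR 1 action, with glycyrrhizin and carboxy-PTIO as reference compounds.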

CO[C@@H]1O[C@]23C=C[C@@H]4[C@@]1(CC[C@]1(C)[C@@H]([C@H](C)C/C=C/C(C)(C)OC)CC[C@@]41C)[C@@H]2CC[C@H](O)C3(C)C
level, % of control [1]: 0% | Activity [2]: 3.9 | Activity [3]: 80% | level, % of control [4]: 19% | level, % of control [5]: 83.9% | viability at 1000 mol ratio/TPA [6]: 70% | Activity [7]: 4.5 | Activity [8]: 2.1 | Activity [9]: 33% | Activity [10]: 80% | level, % of control [11]: 42.4% | inhibitory ratio (IR) against NOR 1 action [12]: 1.9
